Laboratory results reported in the RNAGym collection of RNA variant scans (doi:10.1126/science.aae0568).
Fewer inactive variants are shown than the library holds.

B1: tRNA (parent)
chain: GUUCCGUUGGCGUAAUGGUAACGCGUCUCCCUCCUAAGGAGAAGACUGCGGGUUCGAGUCCCGUACGGAACG

Variants of: B1
Test: yeast fitness relative to wild type (ratio to wild type); higher = fitter; tRNA-Arg(CCU), competitive growth, 37 C, YPD
Summary of the method: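 A pool of Saccharomyces cerevisiae strains, each with a tRNA-Arg(CCU) gene variant at the native genomic locus, was competed in YPD at 37°C for 24 hours across six parallel replicates. The variants had been chemically synthesised at a 3% per-site mutation rate over 69 sites, and gene amplicons before and after competition were read by 100-nucleotide paired-end sequencing. Darwinian fitness relative to wild type rested on changes in genotype frequencies. Genotypes required ≥ 100 starting reads, and estimates < 0.5 were set to 0.5.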

Variant | yeast fitness
C4G A14G C30G G63C | ≤ 0.5
C4A U35C G44C | ≤ 0.5
C4A G6A G68A | ≤ 0.5
C4A U19A A40U G48C | ≤ 0.5
C4A C22U C24A C29A A36C | 0.518
C4A G6A A40G U53G C62G C66U | 0.6
C4A G25C C61A | 0.694
C4A G18C C33U U59A | ≤ 0.5
C4G A15G A20G G23A C34G G67A | ≤ 0.5
C4A G56A C62U | 0.626
C4A C33U | 0.754
C4G A14C G50C G56C | ≤ 0.5
C4A C27G C31G | ≤ 0.5
C4A G18C A43C C62G A65C C66A | ≤ 0.5
C4A G17C | 0.629
C4A G51C C66U | ≤ 0.5
C4A U32G A45G A69U | ≤ 0.5
C4A C29G A37C U54A | ≤ 0.5
C4A C22U A40G A43U C46G C49G C62U | 0.527
C4A G17A C62A | ≤ 0.5
C4A G68C | 0.808
C4G A15G G17A C34A | ≤ 0.5
C4A C33A C60A | ≤ 0.5
C4A U16C C34U C61A | ≤ 0.5

Variant | yeast fitness
C4A C46G C61A | 0.522
C4A U19G U35C U53C | ≤ 0.5
C4A U7A U8A U35C C60A | ≤ 0.5
C4A C61A G67A | ≤ 0.5
C4A U26C C27G C33G A37U G41A A57G C62G | ≤ 0.5
C4G A14U A20G A21C | 0.55
C4A U13G C24U A42G G52A | 0.601
C4A C55U | 0.943
C4A C55G | 0.55
C4A C29U G67A A70U | ≤ 0.5
C4A U64A | 0.815
C4A G6A G50A | ≤ 0.5
C4A C24U U47G | ≤ 0.5
C4A G51C | 0.547
C4G A15G C22G G23A C49A | ≤ 0.5
C4A C31G A40U A65U G68C | 0.595
C4A U8C C24G G44C G68U | ≤ 0.5
C4A G10A C31A | ≤ 0.5
C4A U26A | 0.683
C4A G41A A42C G50C A70G | ≤ 0.5
C4A C34A C62G | ≤ 0.5
C4G A14G C27U A42U | ≤ 0.5
C4A G10A A21G C22G A65G | ≤ 0.5
C4A U16C C33U A42G | ≤ 0.5

Variant | yeast fitness
C4A G17A G41A U54A A57C | ≤ 0.5
C4A U26A A36C C49G | 0.583
C4A U16A A43C C46U | ≤ 0.5
C4A G17A C24G G63C | 0.64
C4A C27U U28G C33G A36G G50C C66U | ≤ 0.5
C4A G17A G51C | ≤ 0.5
C4A U13A G18A G52A C55G A69U | ≤ 0.5
C4A G63C | 0.748
C4A U8C G51C | ≤ 0.5
C4A G48C G51C A57U G68C | ≤ 0.5
C4A U19G C30G | ≤ 0.5
C4A C31G A45G G50C | 0.576
C4A C27G A42G U53A | ≤ 0.5
C4A U19G A70C | 0.854
C4G A15U A21G G48A G50C | ≤ 0.5
C4A C29A | 0.637
C4A C22G G51C A65C | 0.731
C4A U28G | 0.681
C4A G9A G18C C22A A69C | ≤ 0.5
C4A G18C C33G | 0.591
C4G A15G G23A C34G G67A | 0.556
C4A G6A G67U | ≤ 0.5
C4A U47C | 0.773
C4A G23A U28A | ≤ 0.5

Variant | yeast fitness
C4A C27U A42U C62U | ≤ 0.5
C4A C31G C46U | 0.677
C4A U7A U8G A45C A65G C66G | ≤ 0.5
C4A C30A | 0.837
C4A C30G | 0.661
C4A C24G U32C C62U A69C | ≤ 0.5
C4A C22G C29U U35C | ≤ 0.5
C4A U16G C30A | 0.62
C4A C27A C62A | ≤ 0.5
C4G A15C C30A A42C G56A A57U | ≤ 0.5
C4G A14G C31A | 0.528
C4A G9A C22A C27G | ≤ 0.5
C4A G39C G44C G52C | 0.685
C4A G12C | 0.679
C4A G56U | 0.786
C4G A14G U64C | ≤ 0.5
C4A C60U | 0.825
C4A U13A G58C A69U | 0.655
C4A C29G G50A | ≤ 0.5
C4A G9C C11G C30A C55A C62A | ≤ 0.5
C4A G41C C49U | ≤ 0.5
C4A G17A C27G G63A | ≤ 0.5
C4A U8C G18C C33U | ≤ 0.5
C4G A14U A37U U53C A69U | ≤ 0.5

Variant | yeast fitness
C4A C27G G52A | 0.713
C4G A15G | 0.732
C4A G18A | 0.78
C4A G18C | 0.58
C4A C34G A70G | ≤ 0.5
C4A C22G C55G G63C | ≤ 0.5
C4A U26G C29G U47G U59G | ≤ 0.5
C4A C24U C46U C55A C66U | ≤ 0.5
C4A U26A A45U | 0.656
C4A C46G C55G | ≤ 0.5
C4A U19A C27U G67A | 0.573
C4A U7C G41A C49A U54C | ≤ 0.5
C4A C30A A40G G48A | ≤ 0.5
C4A G10C A57U | ≤ 0.5
C4A C46U G68A | 0.887
C4A C27U U28G C33G A36G | 0.533
C4A G23C C24U A65G | 0.556
C4A C33G U47A | 0.625
C4G | 1.01
C4A G9A U13G C22U C61A A70C | ≤ 0.5
C4G A14C G25C U32C A45U A57U | ≤ 0.5
C4A U13C G23C C34G A45G U53C U64A | 0.675
C4A G17A G51C G63A | ≤ 0.5
C4A U16A A37G A69U | ≤ 0.5

Variant | yeast fitness
C4A G9C C30A G39A C61G | ≤ 0.5
C4A U19C U35C G48A | ≤ 0.5
C4A G10A G50A | ≤ 0.5
C4A C66A | 0.569
C4G A15C U26G G41C A69U | ≤ 0.5
C4A C22U C33G A45C U47C U53G A69C | ≤ 0.5
C4A C31G C62G G68C | ≤ 0.5
C4A C55G C61U | ≤ 0.5
C4A U19G A36C | 0.506
C4A C29U C33A A36C A42C A45G | ≤ 0.5
C4A G23A A40C | ≤ 0.5
C4G A15G U26G | ≤ 0.5
C4G A15G G17C C34A | 0.598
C4A G9A C22A C27G U54A | ≤ 0.5
C4A G17C G23C A45C U54C | ≤ 0.5
C4A U8G A69U | ≤ 0.5
C4A C31U G44A A45U | 0.574
C4A C24A G51C | 0.595
C4A U35C G48C C55U G56A | 0.51
C4G A14C G48C A69U A70G | ≤ 0.5
C4A G6A A21C C24U A43G | ≤ 0.5
C4G A20G G51C | 0.66
C4A U32C C46A | 0.697
C4A U28A C31G U35A U47A U54A | ≤ 0.5

Variant | yeast fitness
C4A G67U | 0.843
C4A U16C G17A U32C | ≤ 0.5
C4A G44C G51A G58C U59A | ≤ 0.5
C4A U7A U8A C60A | ≤ 0.5
C4G A20C U26G C33U G44C U59A | ≤ 0.5
C4A G12C U19C C24G A43U C61A | 0.502
C4A C27G C46U | 0.636
C4A C49G G63C | 0.9
C4A U32C C46G C62A | ≤ 0.5
C4A U8A G12C U19C C30U | ≤ 0.5
C4A C24G C30U A45G | 0.523
C4A G39C G41C G56C | ≤ 0.5
C4A C46U C55U | ≤ 0.5
C4A U16A C30G C31U | ≤ 0.5
C4A G6A C30A A65G | ≤ 0.5
C4A C27U U28G C33G A36G G56C | ≤ 0.5
C4A G48C | 0.749
C4A G17U C46A | 0.645
C4A G23A U28A G48A A70C | ≤ 0.5
C4A C31U C34A A40G | ≤ 0.5
C4A U8C C49U C55A C66U | ≤ 0.5
C4A G38C | 0.652
C4A C22U U54A | 0.685
